Experimental data: ChEMBL document CHEMBL5260793, “Novel pyrazolo[3,4-d]pyrimidine with 4-(1H-benzimidazol-2-yl)-phenylamine as broad spectrum anticancer agents: Synthesis, cell based assay, topoisomerase inhibition, DNA intercalation and bovine serum albumin studies” (Eur J Med Chem, 2017)
The source made the active and inactive calls. The rule behind the calls is not given here.

Columns and labels:
[1] = system: Calf thymus DNA; experiment: Binding affinity to calf thymus DNA assessed as hypochromicity at pH 7.4 at 10 uM by UV-vis absorption spectroscopy; type: nucleic-acid assay; conditions: Bos taurus
In short: (§1)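 Absorption titration at 300 K in a 1 cm cell, background subtracted. Compound was fixed (10 μM per legend; 20 μM in methods) with ct-DNA added up to 15–20 μM in 10 mM phosphate buffer, pH 7.4 (A260/A280 1.82). A buffer-addition control was run. K was taken from the 1/(Af−Aobs) vs 1/[DNA] fit.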

[2] = target: DNA topoisomerase 2-alpha (Homo sapiens) (UniProt P11388); experiment: Inhibition of human DNA topoisomerase II-alpha mediated supercoiled pHOT1 plasmid DNA relaxation at 100 uM incubated for 30 mins by ethidium bromide staining based agarose gel electrophoresis analysis
In short: (§2)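 Reaction buffer: 50 mM Tris-Cl pH 8.0, 120 mM KCl, 10 mM MgCl2, 0.5 mM ATP, 0.5 mM DTT. Each reaction held 500 ng supercoiled pHOT1 and 1 U human Topo IIα, with compound at 10–100 μM, for 30 min at 37 °C. Reactions were stopped with glycerol/EDTA/bromophenol blue, run on 1% agarose in TBE, and stained with ethidium bromide. Etoposide 25 μM was the positive control.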

[3] = system: Panel CNS (Carcinoma cell lines); experiment: Anticancer activity against human Panel CNS (Carcinoma cell lines) assessed as total growth inhibition incubated for 48 hrs by Sulphorhodamine B assay; type: functional
In short: (§3)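 NCI-60 five-dose screen. Cells in RPMI 1640 with 5% FBS and 2 mM L-glutamine were plated at 5,000–40,000 cells/well and held 24 h before dosing. Compounds came from DMSO stocks and were given at five concentrations (10-fold or ½-log dilutions) for 48 h at 37 °C. Adherent cells were TCA-fixed and stained with SRB; A515 was read. GI50 was set from growth = 50% and TGI from Ti = Tz, using Tz/C/Ti.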

[4] = system: Panel melanoma (Carcinoma cell lines); experiment: Anticancer activity against human Panel melanoma (Carcinoma cell lines) assessed as total growth inhibition incubated for 48 hrs by Sulphorhodamine B assay; type: functional; in short: as §3
[5] = target: DNA topoisomerase 2-alpha (Homo sapiens) (UniProt P11388); experiment: Inhibition of human DNA topoisomerase II-alpha mediated supercoiled pHOT1 plasmid DNA relaxation at 50 uM incubated for 30 mins by ethidium bromide staining based agarose gel electrophoresis analysis; in short: as §2
[6] = system: Calf thymus DNA; experiment: Binding affinity to calf thymus DNA assessed as maximum absorption wavelength shift at pH 7.4 at 10 uM by UV-vis absorption spectroscopy; type: nucleic-acid assay; conditions: Bos taurus; in short: as §1
[7] = system: Panel leukemia (Carcinoma cell lines); experiment: Anticancer activity against human Panel leukemia (Carcinoma cell lines) assessed as total growth inhibition incubated for 48 hrs by Sulphorhodamine B assay; type: functional
[8] = system: Panel leukemia (Carcinoma cell lines); experiment: Anticancer activity against human Panel leukemia (Carcinoma cell lines) assessed as cell growth inhibition incubated for 48 hrs by Sulphorhodamine B assay; type: functional; in short: as §3
[9] = Anticancer activity against human Non-small cell lung cancer cell line assessed as cell growth inhibition incubated for 48 hrs by Sulphorhodamine B assay; type: functional; in short: as §3
[10] = system: Panel breast (Carcinoma cell lines); experiment: Anticancer activity against human Panel breast (Carcinoma cell lines) assessed as total growth inhibition incubated for 48 hrs by Sulphorhodamine B assay; type: functional; in short: as §3
[11] = system: Panel prostate (Carcinoma cell lines); experiment: Anticancer activity against human Panel prostate (Carcinoma cell lines) assessed as total growth inhibition incubated for 48 hrs by Sulphorhodamine B assay; type: functional; in short: as §3
[12] = target: DNA topoisomerase 2-alpha (Homo sapiens) (UniProt P11388); experiment: Inhibition of human DNA topoisomerase II-alpha mediated supercoiled pHOT1 plasmid DNA relaxation at 75 uM incubated for 30 mins by ethidium bromide staining based agarose gel electrophoresis analysis; in short: as §2
[13] = system: Panel colon (Carcinoma cell lines); experiment: Anticancer activity against human Panel colon (Carcinoma cell lines) assessed as lethality incubated for 48 hrs by Sulphorhodamine B assay; type: functional
[14] = system: Panel ovarian (Carcinoma cell lines); experiment: Anticancer activity against human Panel ovarian (Carcinoma cell lines) assessed as cell growth inhibition incubated for 48 hrs by Sulphorhodamine B assay; type: functional; in short: as §3
[15] = Anticancer activity against human Non-small cell lung cancer cell line assessed as lethality incubated for 48 hrs by Sulphorhodamine B assay; type: functional
[16] = system: Panel leukemia (Carcinoma cell lines); experiment: Anticancer activity against human Panel leukemia (Carcinoma cell lines) assessed as lethality incubated for 48 hrs by Sulphorhodamine B assay; type: functional
[17] = system: Calf thymus DNA; experiment: Displacement of Ethidium bromide from calf thymus DNA/EtBr complex assessed as decrease in fluorescent intensity by fluorescence based EtBr-displacement assay; type: nucleic-acid assay; conditions: Bos taurus
In short: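 ct-DNA (0–20 μM) was pre-mixed with ethidium bromide, diluted from a 1 mM stock. Compound was then added in 2 μM steps up to 50 μM, with mixing after each addition. Emission was recorded with excitation at 480 nm.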

[18] = system: Panel melanoma (Carcinoma cell lines); experiment: Anticancer activity against human Panel melanoma (Carcinoma cell lines) assessed as cell growth inhibition incubated for 48 hrs by Sulphorhodamine B assay; type: functional; in short: as §3
[19] = system: Panel ovarian (Carcinoma cell lines); experiment: Anticancer activity against human Panel ovarian (Carcinoma cell lines) assessed as total growth inhibition incubated for 48 hrs by Sulphorhodamine B assay; type: functional
[20] = system: Panel melanoma (Carcinoma cell lines); experiment: Anticancer activity against human Panel melanoma (Carcinoma cell lines) assessed as lethality incubated for 48 hrs by Sulphorhodamine B assay; type: functional
[21] = system: Panel ovarian (Carcinoma cell lines); experiment: Anticancer activity against human Panel ovarian (Carcinoma cell lines) assessed as lethality incubated for 48 hrs by Sulphorhodamine B assay; type: functional
[22] = Anticancer activity against human Non-small cell lung cancer cell line assessed as total growth inhibition incubated for 48 hrs by Sulphorhodamine B assay; type: functional; in short: as §3
[23] = system: Calf thymus DNA; experiment: Binding affinity to calf thymus DNA assessed as decrease in maximum emission wavelength at pH 7.4 at 10 uM by fluorescence spectroscopy; type: nucleic-acid assay; conditions: Bos taurus
In short: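 Compound was held constant (10 μM per legend; 20 μM in methods) and titrated with ct-DNA (0–20 μM) in 10 mM phosphate buffer, pH 7.4. Emission spectra were excited at 300 nm, with a buffer-only control. Binding constant came from a Benesi–Hildebrand plot.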

[24] = system: Panel renal (Carcinoma cell lines); experiment: Anticancer activity against human Panel renal (Carcinoma cell lines) assessed as cell growth inhibition incubated for 48 hrs by Sulphorhodamine B assay; type: functional; in short: as §3
[25] = system: Panel renal (Carcinoma cell lines); experiment: Anticancer activity against human Panel renal (Carcinoma cell lines) assessed as total growth inhibition incubated for 48 hrs by Sulphorhodamine B assay; type: functional
[26] = system: Panel colon (Carcinoma cell lines); experiment: Anticancer activity against human Panel colon (Carcinoma cell lines) assessed as cell growth inhibition incubated for 48 hrs by Sulphorhodamine B assay; type: functional; in short: as §3
[27] = system: Panel prostate (Carcinoma cell lines); experiment: Anticancer activity against human Panel prostate (Carcinoma cell lines) assessed as cell growth inhibition incubated for 48 hrs by Sulphorhodamine B assay; type: functional; in short: as §3
[28] = system: Panel breast (Carcinoma cell lines); experiment: Anticancer activity against human Panel breast (Carcinoma cell lines) assessed as cell growth inhibition incubated for 48 hrs by Sulphorhodamine B assay; type: functional; in short: as §3
[29] = system: Panel colon (Carcinoma cell lines); experiment: Anticancer activity against human Panel colon (Carcinoma cell lines) assessed as total growth inhibition incubated for 48 hrs by Sulphorhodamine B assay; type: functional; in short: as §3

DNA topoisomerase 2-alpha (Homo sapiens), sequence (P11388 whole entry): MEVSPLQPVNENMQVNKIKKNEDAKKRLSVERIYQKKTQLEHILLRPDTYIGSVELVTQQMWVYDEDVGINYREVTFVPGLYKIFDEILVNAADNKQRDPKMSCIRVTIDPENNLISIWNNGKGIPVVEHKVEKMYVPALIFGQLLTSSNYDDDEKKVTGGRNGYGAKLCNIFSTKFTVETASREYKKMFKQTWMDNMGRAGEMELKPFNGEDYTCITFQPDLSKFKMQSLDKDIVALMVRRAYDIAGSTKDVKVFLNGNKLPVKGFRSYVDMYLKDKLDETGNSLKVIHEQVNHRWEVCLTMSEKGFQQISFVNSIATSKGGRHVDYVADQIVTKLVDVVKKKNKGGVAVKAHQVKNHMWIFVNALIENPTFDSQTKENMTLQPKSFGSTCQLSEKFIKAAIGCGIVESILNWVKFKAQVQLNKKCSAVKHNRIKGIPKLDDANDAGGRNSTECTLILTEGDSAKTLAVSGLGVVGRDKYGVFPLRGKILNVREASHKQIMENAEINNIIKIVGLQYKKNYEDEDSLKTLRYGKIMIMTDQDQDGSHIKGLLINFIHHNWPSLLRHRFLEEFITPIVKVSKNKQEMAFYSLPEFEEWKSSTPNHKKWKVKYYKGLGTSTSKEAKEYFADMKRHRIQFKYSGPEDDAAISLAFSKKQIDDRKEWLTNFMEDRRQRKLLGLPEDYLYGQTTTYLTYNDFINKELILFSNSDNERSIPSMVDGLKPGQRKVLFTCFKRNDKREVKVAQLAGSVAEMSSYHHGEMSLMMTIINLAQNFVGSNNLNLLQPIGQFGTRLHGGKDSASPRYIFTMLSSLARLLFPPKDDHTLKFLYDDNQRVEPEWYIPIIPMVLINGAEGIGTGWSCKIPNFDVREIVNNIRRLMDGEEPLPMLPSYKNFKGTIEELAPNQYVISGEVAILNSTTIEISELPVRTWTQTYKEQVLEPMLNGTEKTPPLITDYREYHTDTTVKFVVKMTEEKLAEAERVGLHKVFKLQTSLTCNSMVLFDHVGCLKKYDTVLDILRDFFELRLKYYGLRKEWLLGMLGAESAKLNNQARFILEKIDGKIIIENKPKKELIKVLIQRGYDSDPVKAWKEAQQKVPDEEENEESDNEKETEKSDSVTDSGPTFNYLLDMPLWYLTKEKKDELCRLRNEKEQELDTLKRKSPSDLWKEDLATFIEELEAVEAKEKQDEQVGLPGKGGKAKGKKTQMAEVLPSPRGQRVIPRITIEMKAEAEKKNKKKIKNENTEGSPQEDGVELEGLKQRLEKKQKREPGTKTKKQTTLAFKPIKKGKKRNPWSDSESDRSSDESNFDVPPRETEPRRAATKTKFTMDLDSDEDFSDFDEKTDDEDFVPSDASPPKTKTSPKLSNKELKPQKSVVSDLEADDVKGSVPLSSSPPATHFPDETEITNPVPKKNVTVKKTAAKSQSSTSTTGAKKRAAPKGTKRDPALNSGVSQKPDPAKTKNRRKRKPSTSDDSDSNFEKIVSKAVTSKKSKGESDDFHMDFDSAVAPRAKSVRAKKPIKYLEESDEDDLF

For Fc1ccc(Nc2nc(Nc3ccc(-c4nc5ccccc5[nH]4)cc3)c3cn[nH]c3n2)cc1, the Activity [1] was “Active”, the inhibition [2] was “Active” and the TGI [3] was 5.08 µM. For the same molecule, the TGI [4] was 3.74 µM, the inhibition [5] was “Active” and the Activity [6] was 257 nm. For the same molecule, the TGI [7] was 6.33 µM, the GI50 [8] was 2.62 µM and the GI50 [9] was 2.11 µM. For the same molecule, the TGI [10] was 4.8 µM, the TGI [11] was 4.14 µM and the inhibition [12] was “Active”. The LC50 (lethal concentration, 50% cell kill) [13] was 6.8 µM, the GI50 [14] was 2.49 µM and the LC50 (lethal concentration, 50% cell kill) [15] was 32.5 µM. The LC50 [16] was greater than 100 µM, the Activity [17] was “Active” and the GI50 [18] was 2.8 µM. It also gave a TGI [19] of 6.77 µM, an LC50 (lethal concentration 50) [20] of 6.92 µM and an LC50 (concentration killing 50% of cells) [21] of 28.9 µM. The TGI [22] was 5.37 µM, the Activity [23] was “Active” and the GI50 [24] was 1.84 µM. The TGI [25] was 7.35 µM, the GI50 [26] was 1.78 µM and the GI50 [27] was 1.95 µM. For the same molecule, the GI50 [28] was 1.99 µM and the TGI [29] was 3.83 µM.
With OCCN1CCN(c2nc(Nc3ccc(-c4nc5ccccc5[nH]4)cc3)c3cn[nH]c3n2)CC1 the Activity [1] was “Active”, the inhibition [2] was “Active” and the TGI [3] was 3.26 µM. For the same molecule, the TGI [4] was 3.41 µM, the inhibition [5] was “Active” and the Activity [6] was 259 nm. It also gave a TGI [7] of 1.22 µM, a GI50 [8] of 0.44 µM and a GI50 [9] of 1.57 µM. For the same molecule, the TGI [10] was 3.83 µM, the TGI [11] was 2.96 µM and the inhibition [12] was “Active”. The LC50 (lethal concentration, 50% cell kill) [13] was 5.71 µM, the GI50 [14] was 1.84 µM and the LC50 (lethal concentration, 50% cell kill) [15] was 6.26 µM. The LC50 [16] was greater than 100 µM, the Activity [17] was “Active” and the GI50 [18] was 1.81 µM. For the same molecule, the TGI [19] was 3.59 µM, the LC50 (lethal concentration 50) [20] was 5.83 µM and the LC50 (concentration killing 50% of cells) [21] was 6.09 µM. For the same molecule, the TGI [22] was 3.23 µM, the Activity [23] was “Active” and the GI50 [24] was 1.76 µM. It also gave a TGI [25] of 3.26 µM, a GI50 [26] of 0.72 µM and a GI50 [27] of 1.49 µM. For the same molecule, the GI50 [28] was 1.8 µM and the TGI [29] was 2.12 µM.
